Results collected from several papers.
Protocols differ between the studies behind these lines.
Target: Serine/threonine-protein kinase ULK3 (ULK3, Homo sapiens, UniProt Q6PHR2)
One construct used (Q6PHR2 1-472): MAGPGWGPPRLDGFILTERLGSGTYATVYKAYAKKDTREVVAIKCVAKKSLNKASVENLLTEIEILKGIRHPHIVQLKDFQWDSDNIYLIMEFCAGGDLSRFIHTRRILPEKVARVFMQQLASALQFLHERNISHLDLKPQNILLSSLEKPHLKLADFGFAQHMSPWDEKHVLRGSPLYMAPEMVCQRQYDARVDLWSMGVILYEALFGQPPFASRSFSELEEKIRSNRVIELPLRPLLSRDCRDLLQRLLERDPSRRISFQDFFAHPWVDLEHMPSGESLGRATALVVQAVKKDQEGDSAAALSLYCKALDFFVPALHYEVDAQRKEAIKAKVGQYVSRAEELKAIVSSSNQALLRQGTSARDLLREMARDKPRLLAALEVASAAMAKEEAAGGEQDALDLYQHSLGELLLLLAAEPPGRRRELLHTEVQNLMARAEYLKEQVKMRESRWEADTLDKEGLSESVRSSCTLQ

SMILES	read-out	mode	method	tested at	endpoint	result
Clc1ccc(Nc2nnc(Cc3ccncc3)c3ccccc23)cc1	cell-free assay			0.5 µM	remaining signal	101%
Nc1cnc(N2CCc3cc(S(=O)(=O)Nc4c(F)cc(Cl)cc4F)cc(N4CCCC4=O)c32)nc1	cell-free assay		competition with immobilised ligand	1 µM	remaining binding	100%
Cc1cnc(NC2CCOCC2)nc1-n1cnc(C(=O)NC(CN)c2cc(F)cc(Cl)c2)c1 (centres unmarked)	enzyme activity	inhibitor	radiometric	1 µM	remaining activity	91%
O=C(Nc1cnn(-c2csc(C(=O)NC3COC3)c2)c1)Nc1c(F)cccc1Cl	enzyme activity	inhibitor		5 µM	remaining activity	76.6%
Cc1ccc(C(=O)Nc2ccc(CN3CCN(C)CC3)c(C(F)(F)F)c2)cc1C#Cc1cnc2cccnn12	enzyme activity	inhibitor		23.5 nM	remaining activity	61%
C[C@@]1(Cc2ccc(C#N)cc2)C(=O)N(c2cc(Cl)cc(Cl)c2)c2ncc(C(=O)NC3(c4nc(C5CCC5)no4)CC3)n21	cell-free assay		competition with immobilised ligand	1 µM	remaining binding	100%
Cc1ccc(C(=O)NCc2ccsc2)cc1C#Cc1cn(C(C)C)c2ncnc(N)c12	enzyme activity	inhibitor		1 µM	activity vs control	84%
C[C@@H](c1cccc(C#N)c1)n1cc(Cl)cc(C(N)=O)c1=N	cell-free assay		competition with immobilised ligand	1 µM	remaining binding	75%
Oc1cccc(-c2nc(N3CCOCC3)c3oc4ncccc4c3n2)c1	cell-free assay			0.5 µM	remaining signal	99.7%
Nc1ncnc2occ(-c3ccc(NC(=O)Nc4cc(C(F)(F)F)ccc4F)cc3)c12	cell-free assay	inhibitor		20 µM	remaining signal	0.6%
COc1cc2c(Nc3ccc(Br)cc3F)ncnc2cc1OCC1CCN(C)CC1	cell-free assay			0.5 µM	remaining signal	105%
CC(C)(O)[C@H]1CC[C@H](Nc2ccc3ncc(-c4cccc(C(F)(F)F)c4)n3n2)CC1	enzyme activity	inhibitor		1 µM	remaining activity	86.2%
CCc1ccccc1C(=O)Nc1n[nH]c2c(C)c(F)c(C3C(C#N)=C(C)N(C)C(C)=C3C#N)cc12	cell-free assay		competition with immobilised ligand	1 µM	remaining binding	82%
CS(=O)(=O)CCNCc1ccc(-c2ccc3ncnc(Nc4ccc(OCc5cccc(F)c5)c(Cl)c4)c3c2)o1	cell-free assay			0.5 µM	remaining signal	106%
